# High-throughput results: PubChem BioAssay, Broad Institute
# This is a sample that favours compounds with a hit; in the whole collection about 4% have one here.
# SIRT5 inh: SIRT5 desuccinylase inhibitors, primary screen, biochemical, fluorescence imaging, single point, set 5; inhibition, % at 15 µM; 330,000 compounds, 1.1% hits; Purified SirT5, succinyl-peptide AMC, trypsin-coupled fluorescence; in the data active means inhibition above about 15%
# FN deposition inh: inhibitors of fibronectin matrix deposition, primary screen, AH1F cells, Alexa488-fibronectin fluorescence, plate reader. AH1F fibroblasts, overnight. inhibition, % at 12.6 µM. 350,000 compounds, 0.086% hits. AID 743247, 2014;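 active means mean inhibition across replicates of 30% or more, regardless of how many single replicates reach that level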;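 further: positive control wells lacked labelled fibronectin entirely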
#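 test system = AH1F fibroblasts assembling fluorescent fibronectin matrix | quantity = 10000 AH1F cells per well | buffer or medium = DMEM plus 2% serum, read in PBS | doses = single dose, pinned | incubation = 1 h cell attachment, overnight exposure to compound and label | detection = fluorescence at 485 nm excitation, 525 nm emission | read-out basis = inhibition from reduced deposited-fibronectin fluorescence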
# Statin myotox sup: suppressors of statin myotoxicity in C2C12 myotubes, primary screen, cell-based, single point, plate reader; rescue of ATP level, % at 7.49 µM; AID 602340, 2012; 330,000 compounds, 0.78% hits; C2C12 myotubes + simvastatin, ATP luminescence, 48 h; scaled: DMSO 0, geranylgeraniol control 100;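 active means mean ATP rescue above about 67%, or every replicate alone reaching that limit, limit read from the data, passing the limit was not always enough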;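 further: myotubes were challenged with 10 µM simvastatin during compound exposure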
# rRNA inh HTS: reduced GFP signal of wild-type E. coli, primary screen, bacterial rRNA inhibitor project, GFP/RFP fluorescence, OD600, single point; 350,000 compounds, 1.6% hits; GFP signal change (wild-type ribosome), % (test concentration not listed); E. coli WT GFP vs humanized-ribosome RFP mutants, 24 h; active compounds read low; DMSO median 0, no signal -100;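 active means significant combined selectivity score with lowered wild-type GFP, culture density cut under 30%, mutant RFP and density less affected; inactive means any of these conditions unmet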
# E-selectin induc: E-selectin induction in HUVECs, primary screen, imaging, HUVEC, immunofluorescence imaging, single point | P16581 | normalized: neutral wells 0, TNF-alpha wells 100 | activation, % at 7.58 µM | 260,000 compounds, 0.37% hits | AID 686992, 2013;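 active means mean E-selectin-positive cell signal at least 10% of the positive control, reached in at least 60% of replicates, without over 20% cell loss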
# Target sequence (P16581 whole entry, looked up): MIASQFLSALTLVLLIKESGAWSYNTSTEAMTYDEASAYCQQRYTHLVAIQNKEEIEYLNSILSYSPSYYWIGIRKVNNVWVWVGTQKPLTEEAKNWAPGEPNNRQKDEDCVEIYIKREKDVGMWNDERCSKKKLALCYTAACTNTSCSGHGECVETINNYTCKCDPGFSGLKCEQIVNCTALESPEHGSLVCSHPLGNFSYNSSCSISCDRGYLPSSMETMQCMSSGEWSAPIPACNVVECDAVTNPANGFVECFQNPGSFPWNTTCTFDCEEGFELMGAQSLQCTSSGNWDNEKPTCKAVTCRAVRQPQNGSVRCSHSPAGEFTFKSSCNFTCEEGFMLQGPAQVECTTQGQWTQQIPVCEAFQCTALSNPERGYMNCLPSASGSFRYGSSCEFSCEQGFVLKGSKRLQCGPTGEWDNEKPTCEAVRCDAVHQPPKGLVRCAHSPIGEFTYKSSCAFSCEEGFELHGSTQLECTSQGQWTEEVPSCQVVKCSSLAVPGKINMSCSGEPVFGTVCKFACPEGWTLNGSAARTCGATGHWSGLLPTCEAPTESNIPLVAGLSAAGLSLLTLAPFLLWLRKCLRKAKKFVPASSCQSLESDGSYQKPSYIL
#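 Read-out: % PE-positive cells | Test system: HUVEC | Doses: One compound dose added by pin transfer | Buffer or medium: EGM-2 over gelatin coat | Signal: Immunofluorescence imaging | Benchmarks: TNF-alpha, DMSO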
# FGF22 binding: binders of human FGF22 protein, primary screen, FGF22 synaptogenesis inhibitor project, biophysical, thermal shift, single point | recombinant FGF22 thermal shift, SYPRO orange fluorescence; percent of sucrose octasulfate shift, DMSO zero | activity (Tm shift, normalised), % at 9.99 µM | 340,000 compounds, 1.5% hits;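 active means mean Tm shift, scaled 0 neutral to 100 positive control, at about 1.3% or above, every replicate too, limit read from the data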
# * marks the source's active call; other numbers are inactive results; . = no result shown; ! = not active in a repeat.
SMILES,SIRT5 inh,FN deposition inh,Statin myotox sup,rRNA inh HTS,E-selectin induc,FGF22 binding
CCOc1[nH]n(-c2ccccc2)c(=O)c1C=Nc1ccc(C)cc1,17.7*,.,.,16.3,.,0.0
CC(C)NC(=O)N(C)C[C@@H]1Oc2ncc(C#CC3CCCCC3)cc2C(=O)N([C@@H](C)CO)C[C@@H]1C,.,3.7,22.6,2.7,-0.3,.
O=C(O)C1=C2C(=O)Nc3cccc(c32)C2(C1)C(=O)Nc1ccccc12 (stereo not given),34.6*,6.9,2.1,-7.0,.,0.4
O=C(O)C1CN(c2ncccc2[N+](=O)[O-])C1,1.0,-3.3,-1.8,15.2,.,43.0*
COc1ccc(COc2ccccc2C(N)=O)cc1F,-1.8,1.4,109.3*,-1.0,.,-0.3
CCCNC(=O)C[C@H]1CC[C@@H]2[C@@H](COc3ccc(NC(=O)C4CCCC4)cc3C(=O)N2C)O1,4.5,.,-6.9,0.3,-0.1,-0.4
CCNC(=O)C[C@H]1CC[C@H]2[C@@H](COc3ccc(NC(=O)C4CCCCC4)cc3C(=O)N2C)O1,1.2,1.5,23.2,1.5,0.0,-0.6
Cc1cc(C)cc(S(=O)(=O)c2cnc3ccccc3n2)c1,-3.5,-15.6,.,15.6,.,43.1*
Cc1noc(C)c1S(=O)(=O)Nc1ccc2c(c1)C(=O)N([C@@H](C)CO)C[C@@H](C)[C@H](CN(C)Cc1ccc(Cl)c(Cl)c1)OCCCC[C@@H](C)O2,20.1*,.,120.8*,-3.3,-0.1,-0.9
COc1ccc(C(=O)Nc2ccc3c(c2)OCCO3)cc1[N+](=O)[O-],-1.6,5.0,.,8.3,46.2*,0.1
C[C@@H]1CN([C@@H](C)CO)C(=O)c2cc(NC(=O)Nc3ccc(F)cc3)ccc2O[C@H]1CN(C)Cc1ccc(Cl)c(Cl)c1,4.8,-5.0,-38.9,-5.9,.,0.0
C[C@H](O)C#Cc1ccc2c(c1)O[C@H](CN(C)Cc1ccccn1)[C@H](C)CN([C@@H](C)CO)S2(=O)=O,2.3,.,-2.0,-1.2,0.2,-0.3
CC(=O)NCCOc1nc(N(C)C)nc(N2CCOCC2)n1,.,-5.7,.,.,.,.
C[C@@H]1CN([C@H](C)CO)C(=O)c2cc(NS(=O)(=O)c3ccccc3)ccc2O[C@H]1CN(C)C(=O)Nc1ccc(C(F)(F)F)cc1,.,9.2,-19.4,-10.4,0.0,.
COc1cccc(-c2cccc(-c3nc(C(=O)Nc4ccc(-c5ccccc5)cc4)cc4c3[C@@H](CCO)N(S(=O)C(C)(C)C)C4)c2)c1 (stereo not given in full),-3.7,-2.8,.,6.2,35.7*,-0.3
Cc1nn(-c2ccccc2)c2nc(C(F)(F)F)[nH]c(=O)c12,-3.0,.,.,-14.6,.,0.1
Cc1ccc(OCc2ccc(C(=O)NN)o2)cc1C,-1.2,-9.3,8.6,-31.8*,0.2,0.0
COc1ccc2c3c([nH]c2c1)[C@@H](CO)N(C(=O)CC1CC1)CC31CCN(C(=O)c2ccccc2)CC1,0.8,-2.3,.,-4.4,0.0,0.0
CN(C)C(=O)c1ccc(-c2ccc3c(c2)[C@H]2[C@H](CCN2C(=O)C2CCC2)[C@@H](CO)N3C)cc1,4.0,8.7,14.6,-1.3,0.0,0.0
COc1ccccc1S(=O)(=O)N(C)C[C@@H]1Oc2cc(C#CCC(C)C)ccc2S(=O)(=O)N([C@H](C)CO)C[C@@H]1C,22.9*!,-3.9,-15.4,-0.8,1.6,0.3
C[C@@H]1CCCCO[C@@H](CN(C)Cc2ccc(C(=O)Nc3ccccc3N)cc2)[C@@H](C)CN([C@H](C)CO)C(=O)c2cc(N(C)C)ccc2O1,.,.,.,0.7,.,.
CC(=O)c1cccc(NC(=O)CSc2n[nH]c(=O)n2C2CC2)c1,.,-3.9,2.7,4.3,0.0,43.1*
O=C(CN1C(=O)c2ccccc2S1(=O)=O)NCCSCc1c(F)cccc1Cl,-1.3,4.2,-7.9,-29.5*,.,-0.2
O=C(Nc1ccc(N2CCN(C(=O)c3ccccc3)CC2)c(Cl)c1)c1ccc(Br)o1,-0.3,.,-23.3,-22.6*,.,0.1
CN(C)C(=O)[C@@H]1[C@@H](CO)[C@@H]2Cn3c(ccc(-c4ccccc4)c3=O)[C@H]1N2C(=O)C1CCCC1,-22.9,13.0,-27.9,1.8,0.0,-0.4
SMILES,SIRT5 inh,FN deposition inh,Statin myotox sup,rRNA inh HTS,E-selectin induc,FGF22 binding
CCCN1C[C@@H](C)[C@H](OC)CN(C)C(=O)c2cc(NC(=O)c3cnccn3)ccc2OC[C@H]1C,17.0*,-6.0,14.9,2.5,0.4,-0.4
O=c1oc(-c2ccccc2)nc2sc3c(c12)CCCC3,.,.,-38.9,.,.,.
C[C@H]1CN([C@@H](C)CO)C(=O)c2cc(NC(=O)CCN3CCOCC3)ccc2O[C@H]1CN(C)C(=O)Nc1ccccc1,1.7,.,0.1,3.7,-0.8,0.3
COc1cc(/C=C/C(=O)O)ccc1OCc1ccc([N+](=O)[O-])cc1,0.0,2.3,.,13.6,.,42.9*
O=C(c1cc([N+](=O)[O-])ccc1N1CCOCC1)N1CCOCC1,2.2,-1.3,3.0,9.0,1.9,43.1*
CCN(CCn1cccn1)C(=O)CCc1nnc(-c2ccccc2)o1,-1.7,-1.3,.,6.3,-0.1,0.1
O=C(O)c1ccccc1C(=O)Nc1ccc(Br)c(C(F)(F)F)c1,2.1,-4.0,.,0.4,3.5,0.2
C[C@H]1CCCCO[C@@H](CN(C)C(=O)Cc2ccccc2)[C@@H](C)CN([C@@H](C)CO)C(=O)c2cc(NS(=O)(=O)c3cn(C)cn3)ccc2O1,2.9,.,26.9,1.4,0.0,-0.3
CCCS(=O)(=O)N1CCN(C2Cc3ccccc3C2)CC1,17.5*,1.8,14.1,-2.6,-0.1,-0.1
CC(=O)Nc1ccc(-c2csc(NC(=O)CCCc3cccs3)n2)cc1,-0.1,-1.8,13.2,-29.5,.,2.1*
OCc1ccccc1-c1cnc2cccnn12,.,-2.3,22.3,5.1,0.0,54.8*
CC(C)Cc1nnc(NS(=O)(=O)Cc2ccccc2)s1,.,9.0,-14.1,.,.,.
COc1ccccc1N=c1oc2cc(O)ccc2cc1C(N)=O,.,4.7,-129.8,.,.,.
CCc1nc2sccc2c(=O)[nH]1,-0.4,4.7,-6.5,0.1,1.1,43.6*
Cn1c(Cn2c(=O)sc3ccccc32)nnc1SCC(=O)Nc1ccc(Cl)cc1,-3.6,-0.3,-4.4,-1.6,0.1,0.0
CCN1[C@H](C(=O)NCCc2cn(C)cn2)[C@@H](CO)[C@@H]2Cn3c(ccc(-c4ccncc4)c3=O)[C@@H]21,1.3,.,1.8,0.5,0.9,-0.1
COCCNC(=S)N1CCC(c2nc(-c3ccc(N(C)C)cc3)no2)CC1,.,-6.6,.,.,.,.
COc1ccc(-c2nc(N)ncc2-c2csc(C)n2)c(O)c1OC,1.8,-12.0,11.0,8.1,.,43.9*
C[C@H](CO)N1C[C@H](C)[C@H](CN(C)C(=O)NC2CCCCC2)Oc2c(NC(=O)c3ccncc3)cccc2C1=O,-0.1,.,8.6,-3.6,.,0.3
COc1ccc(CN(C)C[C@@H]2OCCCC[C@H](C)Oc3ccc(NC(=O)Nc4cccc5ccccc45)cc3C(=O)N([C@H](C)CO)C[C@H]2C)cc1,-8.9,.,.,-26.4,.,-0.2
